Structures can show the parent of a compound that is named as a salt. Calls of active or inactive are those of the source. No cut-off for these calls is given here.
What was measured:
[1] = molecular target: T1, DNA topoisomerase 1 (Homo sapiens) (UniProt P11387); assay: Inhibition of human recombinant DNA topoisomerase 1-mediated relaxation of supercoiled pBR322 DNA at 100 uM after 30 mins by agarose gel electrophoresis
T1 sequence (whole entry): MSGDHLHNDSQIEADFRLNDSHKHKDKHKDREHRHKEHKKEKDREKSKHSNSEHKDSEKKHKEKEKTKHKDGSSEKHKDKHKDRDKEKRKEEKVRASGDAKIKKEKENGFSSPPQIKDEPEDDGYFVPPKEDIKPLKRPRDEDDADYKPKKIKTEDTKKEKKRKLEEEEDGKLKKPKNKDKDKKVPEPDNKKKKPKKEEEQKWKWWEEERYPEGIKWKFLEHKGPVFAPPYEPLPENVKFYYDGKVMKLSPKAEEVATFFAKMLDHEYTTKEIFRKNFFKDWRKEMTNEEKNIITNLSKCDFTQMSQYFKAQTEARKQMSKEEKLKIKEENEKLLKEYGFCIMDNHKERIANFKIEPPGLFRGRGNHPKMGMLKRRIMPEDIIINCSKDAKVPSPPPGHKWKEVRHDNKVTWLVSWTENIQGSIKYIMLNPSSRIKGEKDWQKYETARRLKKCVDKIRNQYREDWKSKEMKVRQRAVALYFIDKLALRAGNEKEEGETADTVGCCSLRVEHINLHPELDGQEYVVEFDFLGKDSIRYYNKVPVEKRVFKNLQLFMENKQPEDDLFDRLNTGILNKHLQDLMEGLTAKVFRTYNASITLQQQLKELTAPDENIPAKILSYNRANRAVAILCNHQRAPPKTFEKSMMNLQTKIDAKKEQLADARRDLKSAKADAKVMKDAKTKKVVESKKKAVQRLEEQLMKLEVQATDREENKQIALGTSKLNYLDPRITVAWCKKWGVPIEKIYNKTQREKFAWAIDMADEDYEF
Procedure, shortened: (§1)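 Recombinant human topo I (0.4 units) with 100 ng supercoiled pBR322, 30 min at 37 °C in 10 mM Tris–HCl pH 7.9, 150 mM NaCl, 0.1% BSA, 1 mM spermidine, 5% glycerol. Compounds from 20 mM DMSO stock. Products run on 1% agarose in TAE, 15 V for 7 h, ethidium-stained, bands quantified under UV.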

[2] = molecular target: T1, DNA topoisomerase 1 (Homo sapiens); assay: Inhibition of human recombinant DNA topoisomerase 1-mediated relaxation of supercoiled pBR322 DNA at 20 uM after 30 mins by agarose gel electrophoresis; procedure, shortened: as §1
[3] = molecular target: DNA topoisomerase 2-alpha (Homo sapiens) (UniProt P11388); assay: Inhibition of human DNA topoisomerase 2alpha-mediated relaxation of supercoiled pBR322 DNA at 100 uM after 30 mins by agarose gel electrophoresis
Procedure, shortened: (§2)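 Human topo IIα (1 unit) with 200 ng supercoiled pBR322, 30 min at 30 °C in 10 mM Tris–HCl pH 7.9, 50 mM NaCl, 50 mM KCl, 5 mM MgCl2, 1 mM EDTA, 1 mM ATP plus BSA. Products run on 1% agarose in TAE at 25 V for 4 h, ethidium-stained, supercoiled DNA quantified under UV.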

[4] = molecular target: DNA topoisomerase 2-alpha (Homo sapiens) (UniProt P11388); assay: Inhibition of human DNA topoisomerase 2alpha-mediated relaxation of supercoiled pBR322 DNA at 20 uM after 30 mins by agarose gel electrophoresis; procedure, shortened: as §2
MCF7 = assay: Cytotoxicity against human MCF7 cells after 4 days by ELISA reader assay; type: functional, cell-based; settings: MCF7, 96 h
Procedure, shortened: (§3)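 Cells grown per supplier, seeded at 2–4 × 10⁴ per well, left overnight in medium with 10% FBS at 37 °C under 5% CO₂, then exposed to compounds. WST (cell counting kit-8) reagent added for a further 4 h, absorbance read at 450 nm. IC50 from four-parameter logistic fit; mean ± S.D. of three experiments, each in triplicate.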

DU-145 = assay: Cytotoxicity against human DU145 cells after 4 days by ELISA reader assay; type: functional, cell-based; settings: DU-145, 96 h; procedure, shortened: as §3
HCT-15 = assay: Cytotoxicity against human HCT15 cells after 4 days by ELISA reader assay; type: functional, cell-based; settings: HCT-15, 96 h; procedure, shortened: as §3
K562 = assay: Cytotoxicity against human K562 cells after 4 days by ELISA reader assay; type: functional, cell-based; settings: K562, 96 h; procedure, shortened: as §3
HeLa = assay: Cytotoxicity against human HeLa cells after 4 days by ELISA reader assay; type: functional, cell-based; settings: 96 h; procedure, shortened: as §3

DNA topoisomerase 2-alpha (Homo sapiens), sequence (P11388 whole entry): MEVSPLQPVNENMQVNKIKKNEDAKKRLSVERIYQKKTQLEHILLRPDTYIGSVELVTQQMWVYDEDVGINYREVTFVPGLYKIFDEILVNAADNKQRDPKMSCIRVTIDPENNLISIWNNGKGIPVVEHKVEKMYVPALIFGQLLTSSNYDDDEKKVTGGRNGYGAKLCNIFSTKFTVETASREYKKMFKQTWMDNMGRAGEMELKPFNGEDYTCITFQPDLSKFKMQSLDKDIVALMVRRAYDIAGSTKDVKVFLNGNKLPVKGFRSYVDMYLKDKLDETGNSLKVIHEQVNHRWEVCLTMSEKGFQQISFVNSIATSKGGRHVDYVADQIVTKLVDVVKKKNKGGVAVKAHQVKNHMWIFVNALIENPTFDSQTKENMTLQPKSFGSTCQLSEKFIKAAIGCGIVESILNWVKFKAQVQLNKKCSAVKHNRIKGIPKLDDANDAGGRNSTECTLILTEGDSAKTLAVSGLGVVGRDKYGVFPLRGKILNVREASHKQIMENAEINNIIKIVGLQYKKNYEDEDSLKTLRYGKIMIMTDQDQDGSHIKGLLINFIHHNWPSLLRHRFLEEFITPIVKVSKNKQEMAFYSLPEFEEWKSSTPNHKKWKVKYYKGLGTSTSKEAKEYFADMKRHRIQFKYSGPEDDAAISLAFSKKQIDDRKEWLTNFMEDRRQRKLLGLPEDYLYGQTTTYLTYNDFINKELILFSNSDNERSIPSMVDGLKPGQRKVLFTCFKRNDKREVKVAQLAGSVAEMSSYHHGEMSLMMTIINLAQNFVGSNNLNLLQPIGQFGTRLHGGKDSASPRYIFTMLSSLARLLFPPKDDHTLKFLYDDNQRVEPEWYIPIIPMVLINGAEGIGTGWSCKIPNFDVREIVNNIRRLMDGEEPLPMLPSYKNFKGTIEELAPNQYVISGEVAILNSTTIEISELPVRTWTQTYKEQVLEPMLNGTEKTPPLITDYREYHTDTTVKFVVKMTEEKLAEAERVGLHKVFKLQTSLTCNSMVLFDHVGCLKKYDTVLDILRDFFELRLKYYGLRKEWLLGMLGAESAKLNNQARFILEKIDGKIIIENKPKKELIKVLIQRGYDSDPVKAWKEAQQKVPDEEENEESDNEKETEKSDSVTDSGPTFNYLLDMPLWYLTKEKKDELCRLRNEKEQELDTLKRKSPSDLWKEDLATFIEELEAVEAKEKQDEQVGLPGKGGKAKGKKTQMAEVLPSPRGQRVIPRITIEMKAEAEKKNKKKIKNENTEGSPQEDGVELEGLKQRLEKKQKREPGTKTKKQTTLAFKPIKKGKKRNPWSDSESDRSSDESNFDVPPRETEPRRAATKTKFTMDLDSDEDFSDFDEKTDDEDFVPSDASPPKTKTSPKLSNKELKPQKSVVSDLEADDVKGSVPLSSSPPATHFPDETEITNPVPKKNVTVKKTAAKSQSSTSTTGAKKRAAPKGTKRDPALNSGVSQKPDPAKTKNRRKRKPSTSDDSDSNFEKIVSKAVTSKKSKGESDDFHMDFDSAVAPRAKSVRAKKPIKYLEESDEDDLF

SMILES | inhibition [1] | inhibition [2] | inhibition [3] | inhibition [4] | IC50 (MCF7) | IC50 (DU-145) | IC50 (HCT-15) | IC50 (K562) | IC50 (HeLa)
Cc1ccsc1-c1cc(-c2ccoc2)cc(-c2ccco2)n1 | 5.4% | inactive | 59.9% | 36.4% | 18.2 µM | 30.4 µM | 0.64 µM | 23.3 µM | 30.5 µM
Clc1ccc(-c2cc(-c3ccc(Cl)o3)cc(-c3ccc(Cl)s3)n2)cc1 | 2.2% | inactive | 59.8% | 42.7% | 12.6 µM | 23 µM | 25.3 µM | 19.3 µM | 25.1 µM
Cc1ccsc1-c1cc(-c2ccc(Cl)o2)cc(-c2cccc(Cl)c2)n1 | 5.9% | inactive | 51.5% | 35.7% | 18.8 µM | 20.5 µM | 26.4 µM | 13.4 µM | 24.8 µM
Cc1ccsc1-c1cc(-c2ccco2)cc(-c2ccccc2Cl)n1 | 2% | inactive | 33.2% | 3.5% | 14.2 µM | 29.9 µM | 0.54 µM | 25.4 µM | 24 µM
Clc1ccc(-c2cc(-c3ccoc3)cc(-c3ccc(Cl)s3)n2)cc1 | 2.3% | inactive | 62.7% | 56.9% | 2.6 µM | 29.5 µM | 0.64 µM | 19.6 µM | 16.5 µM
Clc1ccc(-c2cc(-c3ccco3)nc(-c3ccc(Cl)s3)c2)o1 | 23.1% | inactive | 53.8% | 39.9% | 16.9 µM | 27.7 µM | > 50 µM | 22.5 µM | > 50 µM
Cc1ccc(-c2cc(-c3ccoc3)cc(-c3ccc(Cl)s3)n2)o1 | 13.2% | inactive | 60.5% | 54% | 1.9 µM | 33.4 µM | 0.79 µM | 12.7 µM | 26.5 µM
Clc1ccc(-c2cc(-c3ccco3)cc(-c3ccc(Cl)s3)n2)cc1 | 53.1% | 42.9% | 53.3% | 48.4% | 1.52 µM | 14.8 µM | 1.08 µM | 10.5 µM | 17 µM
Cc1ccccc1-c1cc(-c2ccoc2)cc(-c2ccc(Cl)s2)n1 | 4.6% | inactive | 60.7% | 49.2% | 1.43 µM | 18.5 µM | 0.99 µM | 12.3 µM | 19 µM
Cc1ccc(-c2cc(-c3ccc(Cl)o3)cc(-c3ccc(Cl)s3)n2)cc1 | 14.2% | inactive | 58.6% | 41.1% | 3.04 µM | > 50 µM | > 50 µM | 21.4 µM | > 50 µM
CC[C@@]1(O)C(=O)OCc2c1cc1n(c2=O)Cc2cc3ccccc3nc2-1 [CAMPTOTHECIN] | – | – | – | – | 0.06 µM | 0.66 µM | 0.76 µM | – | –
COc1cccc2c1C(=O)c1c(O)c3c(c(O)c1C2=O)C[C@@](O)(C(=O)CO)C[C@@H]3O[C@H]1C[C@H](N)[C@H](O)[C@H](C)O1 [DOXORUBICIN HYDROCHLORIDE] | – | – | – | – | – | 1.5 µM | 2.12 µM | 2.5 µM | –
Cc1ccsc1-c1cc(-c2ccc(Cl)o2)cc(-c2ccco2)n1 | 7.8% | inactive | 61.1% | 30.7% | 5.57 µM | 27.3 µM | 26.3 µM | 10.6 µM | 22.2 µM

From ChEMBL document CHEMBL1157684, “2-Thienyl-4-furyl-6-aryl pyridine derivatives: synthesis, topoisomerase I and II inhibitory activity, cytotoxicity, and structure-activity relationship study” (Bioorg Med Chem, 2010)
